From ChEMBL document CHEMBL1671773, “Benzoquinazoline derivatives as new agents affecting DNA processing” (Bioorg Med Chem, 2011)
Active and inactive are the calls of the source. The rule behind the calls is not given here.

Columns and labels:
HL-60 = experiment: Growth inhibition in human HL60 cells after 72 hrs by trypan blue assay; assay type: functional, cell-based; conditions: HL-60, 72 h
Method in brief: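 HL-60 cells were grown in RPMI 1640 with 15% heat-inactivated FCS and antibiotics at 37 °C under 5% CO2. 4 × 10⁴ cells per well were seeded, and after 24 h test agents were added to complete medium for 72 h. Viability was read by trypan blue. IC50 is the concentration giving 50% reduction in cell number versus control cultures.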

HeLa [1] = experiment: Growth inhibition in human HeLa cells after 72 hrs by trypan blue assay; assay type: functional, cell-based
Method in brief: (§1)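 HeLa (F-12 medium) and A431 (D-MEM) cells were grown with 10% heat-inactivated FCS and antibiotics at 37 °C under 5% CO2. 4 × 10⁴ cells per well were seeded for 24 h, then medium was replaced with fresh medium containing test agents for 72 h. Viability was read by trypan blue. IC50 is the concentration halving cell number versus control.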

Nucleic Acid [2] = experiment: Binding affinity to Salmon testes DNA assessed as drug-DNA complex formation at drug/DNA ratio 0.16 by linear flow dichroism method; assay type: nucleic-acid assay; conditions: Salmonidae
A-431 = experiment: Growth inhibition in human A431 cells after 72 hrs by trypan blue assay; assay type: functional, cell-based; conditions: A-431, 72 h; method in brief: as §1
[3] = target: DNA topoisomerase 2-alpha (Homo sapiens) (UniProt P11388); experiment: Inhibition of human recombinant topoisomerase 2-mediated relaxation of supercoiled pBR322 DNA upt0 100 uM after 60 mins by agarose gel electrophoresis
Sequence of DNA topoisomerase 2-alpha (Homo sapiens) (P11388 whole entry): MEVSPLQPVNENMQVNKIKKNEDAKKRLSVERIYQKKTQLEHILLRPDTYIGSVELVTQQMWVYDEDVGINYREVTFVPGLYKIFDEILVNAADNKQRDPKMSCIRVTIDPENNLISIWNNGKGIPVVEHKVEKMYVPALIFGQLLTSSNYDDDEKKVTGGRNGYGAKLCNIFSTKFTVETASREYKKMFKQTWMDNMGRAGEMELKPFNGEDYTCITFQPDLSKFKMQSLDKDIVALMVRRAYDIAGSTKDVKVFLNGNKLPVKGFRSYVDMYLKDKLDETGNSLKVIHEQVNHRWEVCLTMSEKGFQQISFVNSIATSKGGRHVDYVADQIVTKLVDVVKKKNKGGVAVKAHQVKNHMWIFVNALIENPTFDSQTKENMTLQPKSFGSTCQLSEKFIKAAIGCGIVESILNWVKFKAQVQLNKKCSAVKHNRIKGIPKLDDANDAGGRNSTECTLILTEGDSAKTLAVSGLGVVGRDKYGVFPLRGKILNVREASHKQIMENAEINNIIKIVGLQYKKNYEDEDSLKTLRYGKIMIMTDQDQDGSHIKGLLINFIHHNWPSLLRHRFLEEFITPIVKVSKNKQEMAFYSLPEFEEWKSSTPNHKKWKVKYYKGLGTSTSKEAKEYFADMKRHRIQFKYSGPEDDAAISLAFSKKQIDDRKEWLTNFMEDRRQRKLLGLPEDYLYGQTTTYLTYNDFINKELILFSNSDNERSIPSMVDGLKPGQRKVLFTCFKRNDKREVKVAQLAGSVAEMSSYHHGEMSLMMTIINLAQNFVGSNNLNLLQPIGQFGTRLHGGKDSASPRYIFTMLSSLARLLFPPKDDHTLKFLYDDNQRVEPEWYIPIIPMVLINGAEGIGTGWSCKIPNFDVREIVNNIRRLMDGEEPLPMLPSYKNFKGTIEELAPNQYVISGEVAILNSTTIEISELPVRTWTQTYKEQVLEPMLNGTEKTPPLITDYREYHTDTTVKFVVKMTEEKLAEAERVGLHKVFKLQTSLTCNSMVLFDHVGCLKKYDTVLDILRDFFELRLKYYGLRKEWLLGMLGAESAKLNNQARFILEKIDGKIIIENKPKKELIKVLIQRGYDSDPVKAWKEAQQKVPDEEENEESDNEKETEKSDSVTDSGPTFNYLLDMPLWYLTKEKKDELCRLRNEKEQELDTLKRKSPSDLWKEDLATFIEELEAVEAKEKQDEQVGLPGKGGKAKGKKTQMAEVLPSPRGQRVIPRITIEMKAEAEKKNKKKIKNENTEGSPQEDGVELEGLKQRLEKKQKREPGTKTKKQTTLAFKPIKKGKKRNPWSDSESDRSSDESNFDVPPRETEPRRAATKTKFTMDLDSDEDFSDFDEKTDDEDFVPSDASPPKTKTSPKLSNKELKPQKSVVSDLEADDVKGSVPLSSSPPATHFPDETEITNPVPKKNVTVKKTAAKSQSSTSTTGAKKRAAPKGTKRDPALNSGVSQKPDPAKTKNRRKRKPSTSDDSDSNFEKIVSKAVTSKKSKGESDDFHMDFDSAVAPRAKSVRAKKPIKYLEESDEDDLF
Method in brief: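 Supercoiled pBR322 (0.25 µg) was incubated with 1 U topoisomerase II plus compounds for 60 min at 37 °C in 20 µL. The reaction was stopped with SDS stop buffer and 50 µg/mL proteinase K for 30 min at 37 °C. Products were run on a 1% agarose gel at room temperature, then stained with 1 µg/mL ethidium bromide and imaged under UV.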

Nucleic Acid [4] = experiment: Binding affinity to Salmon testes DNA assessed as drug-DNA complex formation at drug/DNA ratio 0.08 by linear flow dichroism method; assay type: nucleic-acid assay; conditions: Salmonidae
Nucleic Acid [5] = experiment: Stabilization of supercoiled pBR322 DNA-human recombinant topoisomerase 2 complex assessed as linear DNA formation at 8 uM after 60 mins; assay type: nucleic-acid assay; conditions: Escherichia coli
Nucleic Acid [6] = experiment: Stabilization of supercoiled pBR322 DNA-human recombinant topoisomerase 2 complex assessed as linear DNA formation at 10 to 100 uM after 60 mins; assay type: nucleic-acid assay; conditions: Escherichia coli
Nucleic Acid [7] = experiment: Induction of Escherichia coli supercoiled pBR322 DNA cleavage at 50 uM after 60mins by gel electrophoresis; assay type: nucleic-acid assay
HeLa [8] = experiment: Induction of apoptosis in human HeLa cells assessed as induction of DNA fragmentation at 200 uM after 24 hrs using ethidium bromide staining by agarose gel electrophoresis; assay type: functional, cell-based
Method in brief: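 HeLa cells (5 × 10⁵) were preincubated 24 h at 37 °C, then medium was replaced with fresh medium containing test agent; controls received solvent alone. After 24 h, nuclear DNA was extracted and dissolved in TE buffer (10 mM Tris pH 8, 1 mM EDTA). Fragmentation was examined on a 1% agarose gel.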

Nucleic Acid [9] = experiment: Induction of Escherichia coli supercoiled pBR322 DNA cleavage after 60mins by gel electrophoresis; assay type: nucleic-acid assay

SMILES	IC50 (HL-60) [µM]	IC50 (HeLa [1]) [µM]	Activity (Nucleic Acid [2])	IC50 (A-431) [µM]	inhibition [3]	Activity (Nucleic Acid [4])	Activity (Nucleic Acid [5])	Activity (Nucleic Acid [6])	inhibition (Nucleic Acid [7])	inhibition (Nucleic Acid [9])	Activity (HeLa [8])
CN(C)CCNc1ncnc2c1ccc1ccccc12	61.6	> 100	Active	50.5	inactive	Active	–	–	–	–	–
COc1cc(NS(C)(=O)=O)ccc1Nc1cc2ncncc2c2ccccc12	30.7	> 100	–	77.7	–	–	–	–	–	–	–
Cc1c2ccncc2c(C)c2c1[nH]c1ccccc12 [ELLIPTECINE]	0.64	0.31	–	0.47	–	–	–	–	–	–	–
CN(C)CCNc1cc2cncnc2c2ccccc12	10.8	15.7	–	3.6	–	Active	–	Active	Dose-dependent effect	Active	Active

Second part, led by results:

IC50 (HL-60) [µM]	IC50 (HeLa [1]) [µM]	Activity (Nucleic Acid [2])	IC50 (A-431) [µM]	inhibition [3]	Activity (Nucleic Acid [4])	Activity (Nucleic Acid [5])	Activity (Nucleic Acid [6])	inhibition (Nucleic Acid [7])	inhibition (Nucleic Acid [9])	SMILES	Activity (HeLa [8])
26.5	> 100	–	57.7	–	–	–	–	–	–	CS(=O)(=O)Nc1ccc(Nc2cc3cncnc3c3ccccc23)cc1	–
26.9	> 100	–	> 100	–	–	–	–	–	–	COc1cc(NS(C)(=O)=O)ccc1Nc1cc2cncnc2c2ccccc12	–
0.006	0.012	–	0.17	–	–	Active	–	–	–	COc1cc(NS(C)(=O)=O)ccc1Nc1c2ccccc2nc2ccccc12 [AMSACRINE]	–
> 100	> 100	–	> 100	–	–	–	–	–	–	CS(=O)(=O)Nc1ccc(Nc2cc3ncncc3c3ccccc23)cc1	–
4.3	23.2	–	4.3	–	Active	–	Active	Dose-dependent effect	Active	CN(C)CCNc1cc2ncncc2c2ccccc12	Active
